Sampled rows, rich in hits. Any-hit rate of the full collection: about 2.6%.
MEKK2 WT-MEK5 – raises or lowers MEK5 binding to wildtype human MEKK2 PB1 domain; 290,000 compounds, 1.1% hits; AID 1531; binding response (% of control), % at 10 µM; bead flow cytometry, Alexa488-MEK5 binding to MEKK2 WT; actives lie on both sides; in the data active = binding response below about 67% or above about 130%
MEKK2 mut-MEK5 – signal of MEK5 binding to mutant human MEKK2 PB1 domain | bead flow cytometry, Alexa488-MEK5 binding to MEKK2 mutant | percent response, % at 10 µM | 290,000 compounds, 0.35% hits; in the data active = percent response above about 24%, passing the limit was not always enough
Hep lipid drop – modulators of hepatic lipid droplet formation; AML12 mouse hepatocytes, oleate lipid droplets, BODIPY imaging; inhibition, % at 6.5 µM; 240,000 compounds, 0.4% hits; AID 1656;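 active = lipid droplet intensity inhibited by at least 50%, with more than 500 cells counted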
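Assay system: AML12 hepatocytes (mouse) / Also added: 100 µM oleic acid challenge / Times: overnight treatment with compound plus oleate / Detection: high-content imaging of BODIPY-stained droplets and DAPI nuclei / Evaluation: % inhibition of lipid droplet signal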
MEKK3 PB1 HTS – modulators (inhibitors or enhancers) of MEK5 binding to human MEKK3 PB1 domain | bead-based flow cytometry, Alexa488-MEK5 binding to MEKK3; actives lie on both sides; 0 = blocked by unlabeled MEK5, 100 = vehicle | binding response (% of control), % at 10 µM | 290,000 compounds, 1.4% hits | AID 1529;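 active = binding response more than 3 SD above or below the average of its plate-row segment, actives on both sides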;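 note: Alexa488 bead fluorescence after subtracting the streptavidin-only scavenger bead signal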
Target sequence (Q99759 whole entry, looked up, the tested form may be a part): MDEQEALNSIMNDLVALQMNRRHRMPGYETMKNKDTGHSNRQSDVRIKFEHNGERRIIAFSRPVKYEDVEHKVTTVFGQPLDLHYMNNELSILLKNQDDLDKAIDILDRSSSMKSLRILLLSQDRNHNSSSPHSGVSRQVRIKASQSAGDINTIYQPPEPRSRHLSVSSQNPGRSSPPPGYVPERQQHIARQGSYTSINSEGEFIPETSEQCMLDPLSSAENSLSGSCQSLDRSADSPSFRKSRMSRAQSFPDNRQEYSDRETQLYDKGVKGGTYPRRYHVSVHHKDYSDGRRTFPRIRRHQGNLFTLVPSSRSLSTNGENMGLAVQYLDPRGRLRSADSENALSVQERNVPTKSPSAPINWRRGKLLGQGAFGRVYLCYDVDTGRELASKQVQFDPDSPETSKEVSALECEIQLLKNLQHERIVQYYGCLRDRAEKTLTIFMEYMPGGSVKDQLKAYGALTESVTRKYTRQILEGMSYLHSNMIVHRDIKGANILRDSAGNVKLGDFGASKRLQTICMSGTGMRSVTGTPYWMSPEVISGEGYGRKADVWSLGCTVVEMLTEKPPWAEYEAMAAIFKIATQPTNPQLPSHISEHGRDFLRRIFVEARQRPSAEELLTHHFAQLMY
MEKK2wt confirm – raises or lowers MEK5 binding to wildtype human MEKK2, retest; shares compounds with MEKK3 PB1 HTS; bead flow cytometry, Alexa488-MEK5 binding to MEKK2 WT; actives lie on both sides; binding response (% of control), % at 10 µM; 5,900 compounds, 2.4% hits; in the data active = binding response below about 16% or above about 210%; inactive = in between
MEKK2mut confirm – signal of MEK5 binding to mutant human MEKK2, retest. shares compounds with MEKK3 PB1 HTS. AID 1893. bead flow cytometry, Alexa488-MEK5 binding to MEKK2 mutant. 5,900 compounds, 2% hits. percent response, % at 10 µM; in the data active = percent response mostly above about 71%, no sharp cut-off; inactive = mostly below about 38%;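 note: higher means compound restores mutant binding toward wildtype level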
MEKK3-MEK5 inh – confirmation of inhibitors of MEK5 binding to human MEKK3; shares compounds with MEKK3 PB1 HTS; bead flow cytometry, Alexa488-MEK5 binding to MEKK3; active compounds read low; binding response (% of control), % at 10 µM; 5,900 compounds, 1.8% hits; AID 1894;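 active = binding response below 72% of control, or above a set upper limit, though filed actives all read lower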;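 note: 100% = DMSO only wells and 0% = binding blocked by excess unlabeled MEK5; lower values mean stronger disruption of MEK5 binding to MEKK3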
* marks the source's active call; other numbers are inactive results; nt = not tested or not shown; [ ] = another dose, or the depositor's remark.

SMILES | MEKK2 WT-MEK5 | MEKK2 mut-MEK5 | Hep lipid drop | MEKK3 PB1 HTS | MEKK2wt confirm | MEKK2mut confirm | MEKK3-MEK5 inh
O=C(O)Cn1cc(/C=N/Nc2ccc([N+](=O)[O-])cn2)c2ccccc21 | 107 | 2 | -2 | 104 | nt | nt | nt
Cc1cc(NC(=O)c2cccc([N+](=O)[O-])c2)n(-c2ccccc2)n1 | 99 | 1 | 0 | 101 | nt | nt | nt
COc1ccc(CNC(=O)C(c2ccncc2)N(C(=O)Cc2cccs2)c2ccc(C)cc2)cc1 (stereo not drawn) | 86 | -11 | 2 | 81*[inhibitor] | 107 | 10 | 104
FC(F)(F)c1cccc(NC(=S)NC(c2ccccc2)c2ccccc2)c1 | 169* | 10 | -31 | 152* | 176 | 42 | 106
Cc1ccc(C(=O)CSc2ncnc3sc4c(c23)CCCC4)cc1 | -7.0*[inhibitor] | -22 | nt | 0.0*[inhibitor] | 99 | -3 | 99
Cc1c(C(=O)NCCSCc2c(F)cccc2Cl)cnn1-c1ccc(Cl)cc1 | 128 | 28 | -4 | 129* | 97 | -3 | 102
O=C(/C=C/N1CCN(Cc2ccccc2)CC1)C(F)(F)F | 69 | -15 | 18 | 62*[inhibitor] | 102 | 1 | 103
Nc1ccc(-c2ccc(N)c(C(=O)O)c2)cc1C(=O)O | 46*[inhibitor] | -12 | -3 | 44*[inhibitor] | 102 | -3 | 102
CC1CN(C(=O)COC(=O)c2ccc(N)c([N+](=O)[O-])c2)CC(C)O1 (stereo not drawn) | 110 | 5 | 4 | 97 | nt | nt | nt
COc1ccccc1C(=O)NCCCn1cc(Br)c(C)n1 | 138* | 14 | 6 | 122 | 114 | 12 | 107
COc1ccc(C2CC(=O)Oc3c(C(CCN4CCCC(C)C4)c4ccc(N(C)C)cc4)c(OC)cc(OC)c32)cc1 (stereo not drawn) | 152* | 17 | -1 | 105 | 140 | 22 | 103
O=C(O)c1cc2ccccc2c(N=Nc2cccnc2)c1O | 100 | 1 | -3 | 101 | nt | nt | nt
CCOc1ccc(N2CC(C(=O)NCCCN3CCOCC3)CC2=O)cc1 (stereo not drawn) | 3.0*[inhibitor] | -21 | -2 | 2.0*[inhibitor] | 102 | 7 | 105
COc1ccc(NC(=O)CSCC(=O)N2c3ccccc3CCc3ccccc32)cc1 | 100 | -1 | -14 | 148* | 101 | -1 | 99
O=C(c1cnn2c(C(F)(F)F)cc(-c3ccccc3)nc12)N1CCCc2ccccc21 | 79 | -5 | 0 | 78 | nt | nt | nt
CC1(C)CC(=O)C2=C(C1)N(c1ncn[nH]1)C(N)=C(C#N)C2c1ccccc1 (stereo not drawn) | 109 | 0 | 13 | 137* | 111 | 6 | 109
NC(=O)C[n+]1cccc(CNC(=O)c2ccc(OC(F)F)cc2)c1 | 112 | 1 | 2 | 114 | nt | nt | nt
CCNc1ccc(C(=O)OCC)cc1NC(=O)c1cccc(N(C)C)c1 | 95 | -2 | nt | 97 | nt | nt | nt
CCc1ccc2nc(N(CCCN(C)C)C(=O)c3ccc(S(=O)(=O)N(C)C4CCCCC4)cc3)sc2c1 | 210* | 51* | -22 | 114 | 194 | 58 | 107
CC1Cc2ccccc2N1S(=O)(=O)c1cccs1 (stereo not drawn) | 8.0*[inhibitor] | 18 | -32 | 104 | 87 | -12 | 91
CC(CN1CCOCC1)C(=O)O (stereo not drawn) | 127 | 11 | 0 | 126* | 97 | -2 | 101
O=C(CSc1nc2nc3c(cc2c(=O)n1-c1ccccc1)CCCC3)Nc1ccccc1 | 100 | -1 | -2 | 131* | 99 | 1 | 103
COc1ccc(Nc2nc(N)c([N+](=O)[O-])c(N3CCCC3)n2)cc1 | 108 | 6 | -1 | 109 | nt | nt | nt
CC(=O)c1cccc(N(C(=O)Cn2nnc3ccccc32)C(C(=O)NCC2CCCO2)c2ccc(N3CCOCC3)cc2)c1 (stereo not drawn) | 89 | -13 | 4 | 101 | nt | nt | nt
CN(C)c1ccc([N+](=O)[O-])cc1C(=O)O | 108 | 0 | -1 | 129* | 100 | -3 | 99
SMILES | MEKK2 WT-MEK5 | MEKK2 mut-MEK5 | Hep lipid drop | MEKK3 PB1 HTS | MEKK2wt confirm | MEKK2mut confirm | MEKK3-MEK5 inh
CNc1nc(-c2c(C)n(C)c3ccc(OC)cc23)cs1 | 101 | 6 | -8 | 104 | nt | nt | nt
Cc1csc(Sc2nc3c(c(=O)[nH]c(=O)n3C)n2CCCc2ccccc2)n1 | 1.0*[inhibitor] | -21 | nt | 2.0*[inhibitor] | 91 | -10 | 93
Nc1cc(S(=O)(=O)Nc2cc(Cl)ccc2Cl)ccc1N1CCCC1 | 40*[inhibitor] | -21 | -24 | 36*[inhibitor] | 101 | 9 | 100
FC(F)(F)c1cc(N2CCOCC2)nc(-c2ccccc2)n1 | 102 | -1 | 0 | 105 | nt | nt | nt
CC/C(C)=N/Nc1nc(-c2cc3cccc(OC)c3oc2=O)cs1 | 104 | 5 | -2 | 107 | nt | nt | nt
CCN(CC)c1ccc(/C=c2/sc3nnc(-c4ccccc4C)n3c2=O)cc1 | nt | 318* | -24 | 101 | 107 | 37 | 85
Cc1ccc(N2CC(C(=O)NCCc3ccc(S(N)(=O)=O)cc3)CC2=O)cc1 (stereo not drawn) | 86 | -14 | 1 | 77*[inhibitor] | 105 | 2 | 103
CCOc1ccc2cc(C3CC(c4ccco4)=NN3S(C)(=O)=O)c(Cl)nc2c1 (stereo not drawn) | 91 | 1 | 0 | 100 | nt | nt | nt
Cc1ccc2c(c1)N(CCC(=O)NC1CCCCC1)C(=O)CO2 | 98 | -5 | -13 | 101 | nt | nt | nt
CCOC(=O)c1cnc2cc(C)nn2c1C | 87 | -10 | 10 | 74*[inhibitor] | 102 | 10 | 101
CC1=C(C(=O)N2CCOCC2)C(c2ccc(OC(F)F)cc2)NC(=S)N1c1ccccc1 (stereo not drawn) | 100 | 1 | 2 | 100 | nt | nt | nt
CSc1ccc(CNCCCSc2ncccn2)cc1 | 147* | 25* | 4 | 111 | 114 | 4 | 105
Cc1ccc(S(=O)(=O)N2CCCCC2C(=O)N(C)c2ccccc2)cc1 (stereo not drawn) | 98 | 2 | -43 | 99 | nt | nt | nt
O=C(O)c1cc(Cl)c(Cl)cc1C(=O)Nc1cccnc1 | 112 | 0 | 0 | 119 | nt | nt | nt
O=C(COC(=O)c1cccc(Br)c1)NCCC1=CCCCC1 | 98 | 1 | 14 | 95 | nt | nt | nt
CC(NC(=S)NCCN1CCOCC1)C12CC3CC(CC(C3)C1)C2 (stereo not drawn) | 104 | 2 | 7 | 106 | nt | nt | nt
CN(C)CCCNC(NC(=O)c1cccs1)C(Cl)(Cl)Cl (stereo not drawn) | 97 | -1 | -4 | 97 | nt | nt | nt
CCN(C(=O)CSc1nncn1-c1ccccc1)c1c(N)n(Cc2ccccc2)c(=O)[nH]c1=O | 89 | -2 | 5 | 63*[inhibitor] | 102 | -3 | 103
COc1ccc([N+](=O)[O-])cc1NC(=O)CSc1ccc2ccccc2c1 | 108 | 0 | -11 | 148* | 104 | -2 | 103
CC(C)NC(=O)NC(=O)COC(=O)c1cc[n+]([O-])cc1 | 102 | 0 | 5 | 103 | nt | nt | nt
CCCN1CCN(CCCNC(=O)c2cc3c(=O)[nH]c4ccc(C)cc4c3s2)CC1 | 75 | -9 | 10 | 67*[inhibitor] | 108 | -4 | 101
